pKi: −log10 of the molar value.

Broadly, the pKi is −log10 of the Ki, conventionally taken in molar units. A word on the inhibition: it is the relative decrease from the control value, in per cent.

The nature of data set [1]: Passive permeability in canine kidney cells. Format: ADME, cell-based, Canis lupus familiaris. Conditions: dog; read-out: permeability.
Data set [2] addresses Serine/threonine-protein kinase mTOR (Homo sapiens, UniProt P42345). Briefly: Inhibition of GST-tagged mTOR assessed as phosphorylation at Thr46 in GFP-4E-BP1 substrate by TR-FRET assay. The essentials: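 GST-tagged mTOR (aa 1360-2549) at 1 nM, with 0.4 μM GFP-4E-BP1 and 40 μM ATP. Buffer: 50 mM Hepes pH 7.4, 10 mM MgCl2, 1 mM EGTA, 0.01% Tween-20, at about 22 °C. A terbium anti-phospho-Thr46 antibody was added at the end, and the read-out was TR-FRET. Duplicate data fitted by nonlinear regression. Concentrations are final.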
In general terms: In TR-FRET formats the signal depends on donor and acceptor labels being close together.

In data set [3] the target is cAMP-dependent protein kinase catalytic subunit alpha (Homo sapiens) (UniProt P17612). The data set is described as follows: Inhibition of PRKACA at 1 uM.
In data set [4] the target is T1, Serine/threonine-protein kinase Sgk1 (Homo sapiens) (UniProt O00141).
T1 sequence (whole entry): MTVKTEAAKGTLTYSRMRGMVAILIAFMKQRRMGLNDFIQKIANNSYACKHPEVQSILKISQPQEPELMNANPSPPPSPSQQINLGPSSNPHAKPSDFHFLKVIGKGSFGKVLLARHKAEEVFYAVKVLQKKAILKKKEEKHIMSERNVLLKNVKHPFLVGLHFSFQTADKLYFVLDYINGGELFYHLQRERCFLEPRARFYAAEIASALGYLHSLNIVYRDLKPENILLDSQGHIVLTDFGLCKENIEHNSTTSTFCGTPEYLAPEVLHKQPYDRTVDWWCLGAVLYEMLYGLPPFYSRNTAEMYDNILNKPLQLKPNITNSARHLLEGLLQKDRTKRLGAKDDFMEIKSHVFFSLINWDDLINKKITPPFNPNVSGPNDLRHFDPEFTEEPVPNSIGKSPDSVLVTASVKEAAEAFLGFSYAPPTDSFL
Briefly: Inhibition of SGK at 1 uM.

Data set [5] has as its target Cyclin-dependent kinase 2/cyclin A (Homo sapiens) (UniProt P24941+P20248+P78396). Briefly: Inhibition of CDK2/cyclinA at 1 uM. Format: protein-complex assay.
Data set [6] has as its target Angiopoietin-1 receptor (Homo sapiens) (UniProt Q02763). Briefly: Inhibition of TEK at 1 uM.
Data set [7] addresses Epidermal growth factor receptor (Homo sapiens) (UniProt P00533). Briefly: Inhibition of EGFR at 1 uM.
Data set [8] deals with MAP kinase-activated protein kinase 2 (Homo sapiens) (UniProt P49137). Briefly: Inhibition of MAPKAPK2 at 1 uM.
Chain of MAP kinase-activated protein kinase 2 (Homo sapiens) (P49137 whole entry, looked up): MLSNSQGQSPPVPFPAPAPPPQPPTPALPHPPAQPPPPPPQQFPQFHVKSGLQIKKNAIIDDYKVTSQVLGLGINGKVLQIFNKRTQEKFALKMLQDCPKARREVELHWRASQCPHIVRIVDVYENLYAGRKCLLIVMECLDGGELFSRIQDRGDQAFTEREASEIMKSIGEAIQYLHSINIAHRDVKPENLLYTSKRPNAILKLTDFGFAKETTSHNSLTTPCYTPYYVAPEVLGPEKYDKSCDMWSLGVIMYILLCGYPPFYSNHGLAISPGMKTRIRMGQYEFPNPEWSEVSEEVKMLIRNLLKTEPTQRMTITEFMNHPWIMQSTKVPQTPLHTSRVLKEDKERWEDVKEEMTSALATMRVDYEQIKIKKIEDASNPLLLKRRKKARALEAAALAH

Chain of Epidermal growth factor receptor (Homo sapiens) (P00533 whole entry): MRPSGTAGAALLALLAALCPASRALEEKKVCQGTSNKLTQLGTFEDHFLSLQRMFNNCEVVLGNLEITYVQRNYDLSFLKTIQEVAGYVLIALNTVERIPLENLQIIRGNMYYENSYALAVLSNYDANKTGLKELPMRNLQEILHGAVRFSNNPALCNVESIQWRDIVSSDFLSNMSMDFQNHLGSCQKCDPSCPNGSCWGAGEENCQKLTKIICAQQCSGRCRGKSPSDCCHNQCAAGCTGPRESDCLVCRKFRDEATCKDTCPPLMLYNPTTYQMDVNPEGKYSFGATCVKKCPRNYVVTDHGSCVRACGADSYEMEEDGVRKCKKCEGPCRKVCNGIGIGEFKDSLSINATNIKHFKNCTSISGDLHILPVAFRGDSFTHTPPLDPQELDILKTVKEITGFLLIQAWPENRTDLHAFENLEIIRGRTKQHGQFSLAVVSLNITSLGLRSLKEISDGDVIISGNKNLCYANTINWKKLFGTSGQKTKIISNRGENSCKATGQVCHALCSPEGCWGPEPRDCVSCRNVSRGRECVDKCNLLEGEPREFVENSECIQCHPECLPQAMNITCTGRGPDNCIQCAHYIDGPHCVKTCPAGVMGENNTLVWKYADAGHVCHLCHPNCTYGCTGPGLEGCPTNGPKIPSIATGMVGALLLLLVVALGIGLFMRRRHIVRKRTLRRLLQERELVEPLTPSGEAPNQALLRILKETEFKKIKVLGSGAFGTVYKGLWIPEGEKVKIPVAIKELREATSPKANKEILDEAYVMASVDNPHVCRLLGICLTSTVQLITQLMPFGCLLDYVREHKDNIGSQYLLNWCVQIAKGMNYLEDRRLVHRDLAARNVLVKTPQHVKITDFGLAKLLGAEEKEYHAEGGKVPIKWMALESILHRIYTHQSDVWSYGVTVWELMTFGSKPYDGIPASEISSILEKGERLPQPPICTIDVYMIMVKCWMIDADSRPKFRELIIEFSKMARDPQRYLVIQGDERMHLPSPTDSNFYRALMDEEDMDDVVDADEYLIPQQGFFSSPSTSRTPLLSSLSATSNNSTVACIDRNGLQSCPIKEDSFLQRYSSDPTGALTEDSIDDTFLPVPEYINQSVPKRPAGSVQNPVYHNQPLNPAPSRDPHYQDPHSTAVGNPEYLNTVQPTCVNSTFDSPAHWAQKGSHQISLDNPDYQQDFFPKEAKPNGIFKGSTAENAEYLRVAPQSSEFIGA
Chain of Angiopoietin-1 receptor (Homo sapiens) (Q02763 whole entry): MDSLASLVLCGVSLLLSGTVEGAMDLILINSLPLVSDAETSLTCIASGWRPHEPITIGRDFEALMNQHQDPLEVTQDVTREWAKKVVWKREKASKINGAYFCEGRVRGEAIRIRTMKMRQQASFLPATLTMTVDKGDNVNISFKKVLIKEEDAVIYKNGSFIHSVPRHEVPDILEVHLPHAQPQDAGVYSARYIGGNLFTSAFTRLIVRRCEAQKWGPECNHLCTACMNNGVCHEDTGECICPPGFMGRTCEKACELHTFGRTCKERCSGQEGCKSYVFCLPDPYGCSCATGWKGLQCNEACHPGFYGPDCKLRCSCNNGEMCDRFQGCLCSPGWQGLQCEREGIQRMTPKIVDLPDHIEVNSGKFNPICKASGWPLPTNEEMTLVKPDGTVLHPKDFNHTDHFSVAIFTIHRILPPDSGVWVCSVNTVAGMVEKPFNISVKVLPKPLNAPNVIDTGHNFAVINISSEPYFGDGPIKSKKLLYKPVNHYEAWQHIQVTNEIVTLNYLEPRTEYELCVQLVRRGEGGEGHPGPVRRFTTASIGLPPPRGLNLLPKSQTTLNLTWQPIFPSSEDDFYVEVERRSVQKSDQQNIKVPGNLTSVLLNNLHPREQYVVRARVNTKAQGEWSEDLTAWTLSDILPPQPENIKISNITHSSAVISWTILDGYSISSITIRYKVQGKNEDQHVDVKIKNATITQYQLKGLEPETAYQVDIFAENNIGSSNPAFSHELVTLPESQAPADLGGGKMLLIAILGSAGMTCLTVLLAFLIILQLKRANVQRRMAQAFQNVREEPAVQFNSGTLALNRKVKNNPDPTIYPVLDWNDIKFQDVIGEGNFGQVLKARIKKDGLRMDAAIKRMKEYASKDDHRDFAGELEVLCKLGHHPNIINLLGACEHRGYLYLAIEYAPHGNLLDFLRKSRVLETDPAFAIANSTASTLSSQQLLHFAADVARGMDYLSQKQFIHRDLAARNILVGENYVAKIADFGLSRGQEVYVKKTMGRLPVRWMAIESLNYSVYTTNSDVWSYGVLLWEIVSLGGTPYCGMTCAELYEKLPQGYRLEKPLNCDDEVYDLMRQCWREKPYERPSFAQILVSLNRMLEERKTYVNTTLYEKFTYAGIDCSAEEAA

For `CC(=O)N1CC[C@@H](Nc2cncc(C(=O)c3cn(C(C)C)c4ncnc(N)c34)n2)[C@H]1c1ccccc1`, the Papp in data set [1] is 11 ×10⁻⁶ cm/s. Further, in data set [2], the pKi was 5.41. Moreover, the inhibition was 30% in data set [3]; 30% in data set [4]; 12% in data set [5]; 5% in data set [6]; -2% in data set [7]; 6% in data set [8].
In the case of `CC(=O)N1CC[C@@H](Nc2cncc(C(=O)c3cn(C(C)C)c4ncnc(N)c34)n2)[C@H]1c1ccc(F)cc1`, in data set [1], the Papp is 11 ×10⁻⁶ cm/s. Further, the pKi in data set [2] is 5.59. Further, the inhibition was found to be 58% in data set [3]; 61% in data set [4]; 34% in data set [5]; 19% in data set [6]; 1% in data set [7]; 2% in data set [8].
As to `CC(C)n1cc(C(=O)c2cncc(N[C@@H]3CCN(C=O)[C@@H]3c3ccc(F)cc3)n2)c2c(N)ncnc21`, the Papp in data set [1] stood at 11 ×10⁻⁶ cm/s. For the same compound, in data set [2], the pKi was 5.55. Moreover, the inhibition in data set [3] worked out at 74%; in data set [4], 48%; in data set [5], 44%; in data set [6], 10%; in data set [7], 7%; in data set [8] it was 6%.

These data come from ChEMBL document CHEMBL1938337, “Discovery of novel, potent, and selective inhibitors of 3-phosphoinositide-dependent kinase (PDK1)” (J Med Chem, 2011).
